The results in this text go back to ChEMBL document CHEMBL1124865, “Synthesis and biological evaluation of a series of parenteral 3'-quaternary ammonium cephalosporins” (J Med Chem, 1990).

The test system of data set [1] is Escherichia coli. Briefly: In vitro relative hydrolysis rate against Escherichia coli IIIa. The class given is functional. The method in brief:
(§1)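 Spectrophotometric hydrolysis at 265 nm, substrate exposed to partially purified cell-free β-lactamase preparations; rate expressed as percentage of the cephaloridine rate.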

The test system of data set [2] is Canis familiaris. Briefly: Percent of dose in dogs urine at the dose of 30 mg/kg. The class given is functional, Canis lupus familiaris. The method in brief:
(§2)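 Overnight-fasted female mongrel dogs with a Foley bladder catheter; bolus into the cephalic vein. Plasma and urine collected before dosing and over 24 h after. Antibacterial activity measured by microbiological assay.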

For data set [3], the system named is Escherichia coli. In words: Antibacterial activity against Escherichia coli EC14. The class given is functional.
Another data set has as its system Streptococcus pneumoniae. Briefly: Antibacterial activity against Streptococcus pneumoniae. The class given is functional.
Data set [4] deals with Klebsiella pneumoniae. Briefly: Antibacterial activity against Klebsiella pneumoniae X26. The class given is functional.
Data set [5] concerns Pseudomonas aeruginosa. In words: (§3) In vivo efficacy against Pseudomonas aeruginosa infected mice treated at 1 hr and 5 hr post infection. The settings on record: Pseudomonas aeruginosa; read-out: ED50. Type of data set: functional.
The test system of data set [6] is Escherichia coli. In words: Antibacterial activity against Escherichia coli TEM. The class given is functional.
Data set [7] in a line: Terminal half life in dogs at the dose of 30 mg/kg. The class given is ADME, organism-based, Canis lupus familiaris. Also noted: dose 30 mg/kg. The settings on record: dog, in vivo. The method in brief: as §2
For data set [8], the species on record is Cavia porcellus. In words: In vitro relative anticholinergic activity in isolated guinea pig trachea. Type of data set: functional. The settings on record: read-out: pA2 (converted). The method, boiled down: (§4)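 Guinea pig trachea in Krebs' solution at 37.5 °C, 95% O2/5% CO2, pH 7.4, 2 g resting tension. Cumulative carbachol log dose-response curve (3-fold steps) run before and 30 min after adding antagonist at 1 mM. […] Tukey test on log2 dose ratios.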

Data set [9] is filed under the species Cavia porcellus. Briefly: In vitro relative anticholinergic potential in isolated guinea pig trachea. The class given is functional. The method in brief: as §4
Data set [10] in a line: Terminal half life in dogs at the dose of 15 mg/kg. The class given is ADME, organism-based, Canis lupus familiaris. Also noted: dose 15 mg/kg. Conditions: dog, in vivo. The method, boiled down: as §2
The subject of data set [11] is Escherichia coli. Briefly: (§5) In vivo efficacy against Escherichia coli infected mice treated at 1 hr and 5 hr post infection. The class given is functional. Conditions: Escherichia coli; read-out: ED50.
In data set [12] the test system is Klebsiella pneumoniae. Briefly: In vitro relative hydrolysis rate against Klebsiella IV. Type of data set: functional. The method in brief: as §1
Data set [13] deals with Canis familiaris. Briefly: Percent of dose in dogs urine at the dose of 15 mg/kg. Type of data set: functional, Canis lupus familiaris. The method, boiled down:
as §2

Data set [14] has as its system Streptococcus pyogenes. Briefly: Antibacterial activity against Streptococcus pyogenes. Type of data set: functional.
The subject of another data set is Enterococcus faecium. In words: Antibacterial activity against Enterococcus faecium. The class given is functional. Conditions: Enterococcus faecium; read-out: MIC.
Data set [15] relates to Pseudomonas aeruginosa. In words: In vitro relative hydrolysis rate against Pseudomonas Id. Type of data set: functional. The method in brief: as §1
Data set [16] concerns Pseudomonas aeruginosa. In words: Antibacterial activity against Pseudomonas aeruginosa PS18. Type of data set: functional.
In data set [17] the test system is Staphylococcus aureus. Briefly: (§6) In vivo efficacy against Staphylococcus aureus infected mice treated at 1 hr and 5 hr post infection. The class given is functional. The settings on record: Staphylococcus aureus; read-out: ED50.
For the next data set, the system named is Serratia marcescens. In words: Antibacterial activity against Serratia marcescens SE3. Type of data set: functional.
Data set [18] relates to Pseudomonas aeruginosa. In words: In vivo efficacy against Pseudomonas aeruginosa infections in mice. The class given is functional. Conditions: Pseudomonas aeruginosa; read-out: MIC.
Data set [19] concerns Enterobacter cloacae. Briefly: Antibacterial activity against Enterobacter cloacae EB5. Type of data set: functional.
The subject of data set [20] is Staphylococcus aureus. Briefly: In vitro relative hydrolysis rate against Staphylococcus aureus. Type of data set: functional. The method in brief:
as §1

Data set [21] can be described thus: In vitro dose required for anticholinergic activity in isolated guinea pig trachea. The class given is functional.
Data set [22] deals with Staphylococcus aureus. Briefly: Antibacterial activity against penicillin G resistance Staphylococcus aureus. Type of data set: functional.
The test system of data set [23] is Pseudomonas aeruginosa. Briefly: Antibacterial activity against Pseudomonas aeruginosa X528. The class given is functional.
Data set [24] relates to Enterobacter cloacae. Briefly: (§7) Antibacterial activity against Enterobacter cloacae 265A. The class given is functional.
In data set [25] the test system is Escherichia coli. In words: In vivo efficacy against Escherichia coli infections in mice. Conditions: Escherichia coli; read-out: MIC. Type of data set: functional.
Data set [26] has as its system Enterobacter cloacae. In words: In vitro relative hydrolysis rate against Enterobacter Ia. The class given is functional. The method in brief: as §1
Data set [27] relates to Staphylococcus aureus. In words: Antibacterial activity against penicillin G susceptible Staphylococcus aureus. Type of data set: functional.
In data set [28] the test system is Klebsiella pneumoniae. Briefly: microbe, parasite or virus in culture. The settings on record: Klebsiella pneumoniae; read-out: MIC. The class given is functional.
In data set [29] the test system is Staphylococcus aureus. Briefly: In vivo efficacy against Staphylococcus aureus infections in mice. Type of data set: functional. Conditions: Staphylococcus aureus; read-out: MIC.
For data set [30], the system named is Mus musculus. Described as §3. Type of data set: functional. The method, boiled down:
(§8)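 Mice given lethal experimental infections, with treatment at 1 and 5 h postinfection; ED50 expressed as mg/kg × 2.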

In data set [31] the test system is Mus musculus. Described as §5. The class given is functional. The method, boiled down: as §8
For data set [32], the system named is Mus musculus. Described as §6. The class given is functional. The method in brief:
as §8

For the next data set, the system named is Bacteria. The data set is described as §7.
The subject of data set [33] is Streptococcus pyogenes. In words: Antibacterial activity against Streptococcus pyogenes.
The mark [34] stands for this setting: Escherichia coli, read-out: MIC.
Setting [35] is: Streptococcus pneumoniae, read-out: MIC.
Where [36] appears, read: Klebsiella pneumoniae, read-out: MIC.
[37] abbreviates: Pseudomonas aeruginosa, read-out: MIC.
Setting [38] is: Serratia marcescens, read-out: MIC.
Where [39] appears, read: Enterobacter cloacae, read-out: MIC.
[40] abbreviates: Staphylococcus aureus, read-out: MIC.

SMILES strings stand for the structures. Converted amounts (≈) assume the structure as drawn.

As for `CO/N=C(\C(=O)N[C@@H]1C(=O)N2C(C(=O)[O-])=C(C[n+]3ccc4sccc4c3)CS[C@H]12)c1csc(N)n1`, the Hydrolysis rate in the data set on Escherichia coli [1] was 0.3; in the data set on Klebsiella pneumoniae [12], 3.4; with Pseudomonas aeruginosa [15], 0.3; in the data set with Staphylococcus aureus [20] it was 7.8; in the data set on Enterobacter cloacae [26] it was 0.6. For the same compound, the figures for the Dose in the data set on Canis familiaris [2] and in the data set on Canis familiaris [13] were 58% and 55%, respectively. Besides, the MIC with Escherichia coli [3] (setting [34]) is 0.015 µg/mL (≈ 0.0283 µM); with Streptococcus pneumoniae (setting [35]) it was 0.015 µg/mL (≈ 0.0283 µM); in the data set on Klebsiella pneumoniae [4] (setting [36]), 0.015 µg/mL (≈ 0.0283 µM); in the data set on Escherichia coli [6] (setting [34]), 0.03 µg/mL (≈ 0.0565 µM); in the data set with Streptococcus pyogenes [14] (Streptococcus pyogenes, read-out: MIC), under 0.008 µg/mL; in the data set on Enterococcus faecium, over 128 µg/mL. In addition, the MIC came out at 4 µg/mL (≈ 7.54 µM) in the data set with Pseudomonas aeruginosa [16] (setting [37]); 0.125 µg/mL (≈ 0.236 µM) with Serratia marcescens (setting [38]); 2 µg/mL (≈ 3.77 µM) in the data set on Pseudomonas aeruginosa [18]; 0.06 µg/mL (≈ 0.113 µM) with Enterobacter cloacae [19] (setting [39]); 2 µg/mL (≈ 3.77 µM) with Staphylococcus aureus [22] (setting [40]); 2 µg/mL (≈ 3.77 µM) with Pseudomonas aeruginosa [23] (setting [37]). For the same compound, the MIC in the data set with Enterobacter cloacae [24] (setting [39]) was 4 µg/mL (≈ 7.54 µM); with Escherichia coli [25] it was under 8 ng/mL; in the data set with Staphylococcus aureus [27] (setting [40]) it was 1 µg/mL (≈ 1.88 µM); in the data set on Klebsiella pneumoniae [28], 2 µg/mL (≈ 3.77 µM); in the data set with Staphylococcus aureus [29], 1 µg/mL (≈ 1.88 µM). The values for the 50% effective dose (ED50) in the data set with Pseudomonas aeruginosa [5], in the data set with Escherichia coli [11] and in the data set on Staphylococcus aureus [17] were 6.3 mg/kg, 0.02 mg/kg and 0.4 mg/kg, respectively. Besides, the values for the half-life in data set [7] and in [10] were 90 min and 105 min, respectively. In addition, the Kb in the data set listed under Cavia porcellus [8] was 43.7 µM. This compound showed an RAP in the data set listed under Cavia porcellus [9] of 100. Besides, the Dose ratio in data set [21] was determined as 23.67.

Take `CO/N=C(\C(=O)N[C@@H]1C(=O)N2C(C(=O)[O-])=C(C[n+]3cccc(CC(=O)O)c3)CS[C@H]12)c1csc(N)n1` (stereo in doubt; 6): the MIC was 0.015 µg/mL (≈ 0.0282 µM) in the data set with Escherichia coli [3]; 0.015 µg/mL (≈ 0.0282 µM) against Streptococcus pneumoniae; 0.015 µg/mL (≈ 0.0282 µM) with Klebsiella pneumoniae [4]; 0.03 µg/mL (≈ 0.0563 µM) with Escherichia coli [6]; 0.015 µg/mL (≈ 0.0282 µM) with Streptococcus pyogenes [14]; 32 µg/mL (≈ 60.1 µM) against Pseudomonas aeruginosa [16]. Also, the MIC against Serratia marcescens is 0.25 µg/mL (≈ 0.469 µM); with Enterobacter cloacae [19] it was 0.5 µg/mL (≈ 0.939 µM); with Staphylococcus aureus [22], 4 µg/mL (≈ 7.51 µM); against Pseudomonas aeruginosa [23] it was 8 µg/mL (≈ 15 µM); in the data set with Enterobacter cloacae [24] it was over 128 µg/mL; against Staphylococcus aureus [27], 4 µg/mL (≈ 7.51 µM). In addition, the values for the median effective dose (ED50) with Mus musculus [30], with Mus musculus [31] and in the data set with Mus musculus [32] were over 50 mg/kg, 0.13 mg/kg and 7.8 mg/kg, respectively.

Take `CO/N=C(\C(=O)N[C@@H]1C(=O)N2C(C(=O)[O-])=C(C[n+]3cccc(CC(=O)O)c3)CS[C@H]12)c1csc(N)n1` (stereo in doubt; 17): the MIC against Bacteria worked out at 32 µg/mL (≈ 60.1 µM).

On to `CO/N=C(\C(=O)N[C@@H]1C(=O)N2C(C(=O)[O-])=C(C[n+]3cccc4ncccc43)CS[C@H]12)c1csc(N)n1`, for which the MIC is 0.06 µg/mL (≈ 0.114 µM) with Escherichia coli [3] (setting [34]); 0.06 µg/mL (≈ 0.114 µM) with Streptococcus pneumoniae (setting [35]); 0.06 µg/mL (≈ 0.114 µM) in the data set with Klebsiella pneumoniae [4] (setting [36]); 0.125 µg/mL (≈ 0.238 µM) in the data set on Escherichia coli [6] (setting [34]); over 128 µg/mL with Enterococcus faecium; 0.03 µg/mL (≈ 0.0571 µM) in the data set on Streptococcus pyogenes [33]. Besides, the MIC in the data set on Pseudomonas aeruginosa [16] (setting [37]) was determined as 8 µg/mL (≈ 15.2 µM); in the data set on Serratia marcescens (setting [38]), 0.5 µg/mL (≈ 0.951 µM); in the data set with Enterobacter cloacae [19] (setting [39]) it was 0.25 µg/mL (≈ 0.476 µM); in the data set on Staphylococcus aureus [22] (setting [40]), 4 µg/mL (≈ 7.61 µM); in the data set with Pseudomonas aeruginosa [23] (setting [37]) it was 4 µg/mL (≈ 7.61 µM); with Enterobacter cloacae [24] (setting [39]) it was 8 µg/mL (≈ 15.2 µM). Moreover, the MIC in the data set on Staphylococcus aureus [27] (setting [40]) is 2 µg/mL (≈ 3.81 µM); with Klebsiella pneumoniae [28] it was 4 µg/mL (≈ 7.61 µM).

One may read the ED50 as the dose at which the effect has come halfway, by size or by number of responders. By half-life is commonly meant the time in which the quantity being followed falls by half. Read a low half-life as fast loss.
